Source: ChEMBL document CHEMBL1122887, “Structure-activity studies on the N-terminal region of growth hormone releasing factor” (1985)

Key:
Assay type in all cases: functional
[1] = system: Rattus norvegicus; experiment: Effect on plasma growth hormone in anesthetized rat at a dose of 0.4 ug/100 g of body weight
Method in brief: (§1)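 Male Charles River rats (175–350 g) anesthetized with sodium pentobarbital (6 mg/100 g body wt); 30 min later, 6–9 per group received a single subcutaneous 0.5-mL injection of saline, GRF(1-29)NH₂ reference, or one of two analogue doses. Jugular vein blood was drawn 15 min post-injection, and plasma GH was measured by radioimmunoassay, reported as ng/mL ± SE.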

[2] = system: Rattus norvegicus; experiment: Percent growth hormone releasing activity in anesthetized rat relative to hpGRF (1-29)NH2
Method in brief: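 In pentobarbital-anesthetized male Charles River rats (6–9/group), two subcutaneous analogue doses and GRF(1-29)NH₂ reference doses were given. Plasma GH was measured by radioimmunoassay in jugular blood taken 15 min post-injection. Relative potency with 95% confidence limits came from a four-point assay design by Pugsley's method. Not active means no activity at the doses tested.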

[3] = system: Rattus norvegicus; experiment: Effect on plasma growth hormone in anesthetized rat at a dose of 1 ug/100 g of body weight; method in brief: as §1

CC[C@H](C)[C@H](NC(=O)[C@H](C)NC(=O)[C@H](CC(=O)O)NC(=O)[C@@H](C)NC(=O)[C@H](Cc1ccc(O)cc1)NC(C)=O)C(=O)N[C@@H](Cc1ccccc1)C(=O)N[C@H](C(=O)N[C@@H](CC(N)=O)C(=O)N[C@@H](CO)C(=O)N[C@@H](Cc1ccc(O)cc1)C(=O)N[C@@H](CCCN=C(N)N)C(=O)N[C@@H](CCCCN)C(=O)N[C@H](C(=O)N[C@@H](CC(C)C)C(=O)NCC(=O)N[C@@H](CCC(N)=O)C(=O)N[C@@H](CC(C)C)C(=O)N[C@@H](CO)C(=O)N[C@@H](C)C(=O)N[C@@H](CCCN=C(N)N)C(=O)N[C@@H](CCCCN)C(=O)N[C@@H](CC(C)C)C(=O)N[C@@H](CC(C)C)C(=O)N[C@@H](CCC(N)=O)C(=O)N[C@@H](CC(=O)O)C(=O)N[C@H](C(=O)N[C@@H](CCSC)C(=O)N[C@@H](CO)C(=O)N[C@@H](CCCN=C(N)N)C(N)=O)[C@@H](C)CC)C(C)C)[C@@H](C)O
Activity [1]: 1300 ng/mL | Activity [2]: 2558% | Activity [3]: 2496 ng/mL
